Assay results as given in the EternaBench riboswitch data.

System: MS2 coat protein
Assay: apparent Kd, MS2 coat protein; higher = weaker binding; RNA-MaP array
Procedure, shortened: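 Apparent Kd was taken as the median of binding curves fitted cluster by cluster. The designed RNAs were made by transcription of sequenced DNA templates on an Illumina sequencing chip and exposed to fluorescently labeled MS2 coat protein (1.5 nM to 3 μM) at room temperature, with or without input ligand, for 0.8–1.5 h at the lowest and 10–20 min at the highest concentrations. Any design measured on fewer than 10 clusters was left out.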

[1] = designed as: ON switch for flavin mononucleotide, no ligand
[2] = ligand present: flavin mononucleotide, designed as: ON switch for flavin mononucleotide
[3] = designed as: OFF switch for flavin mononucleotide, no ligand
[4] = ligand present: flavin mononucleotide, designed as: OFF switch for flavin mononucleotide
[5] = designed as: ON switch for tryptophan, no ligand
[6] = ligand present: tryptophan, designed as: ON switch for tryptophan
[7] = designed as: OFF switch for tryptophan, no ligand
[8] = ligand present: tryptophan, designed as: OFF switch for tryptophan
[9] = designed as: ON switch for theophylline, no ligand
[10] = ligand present: theophylline, designed as: ON switch for theophylline

Sequence | apparent Kd [1] [nM] | apparent Kd [2] [nM] | apparent Kd [3] [nM] | apparent Kd [4] [nM] | further results
AAAGAAAACGGAGGAUAUAGAAAUCCGAAUCCAAACCCGCCAACAUGAGGAUCACCCAUGUGCUUCUAGAAGGCCGAAUGCUAC | 19.8 | 17 |  |  | 
GACCCACAUGAGGAUCACCCAUGUCAGGAUAUCCGAUCGUCAAAGACCCAAAUAAUUAGGAGAAGGGACAUUAA |  |  | 15 | 15.4 | 
AAAUAAACCGAGGAUAUUAGAUUAGCAUACGAUUAAGAAGGCGGAACAUGAGGAUCACCCAUGUUGGGAGGUCU |  |  | 67.8 | 211 | 
GCAUCAUGAACGGCCGCCACUAAGGAAUGAGCGGCUCUUGCGAUACAUGAGGAUCACCCAUGUCUUAGGACCGGGUUCAUUGUCA |  |  |  |  | apparent Kd [5]: 234 nM; apparent Kd [6]: 127 nM
AAUGAGGCCUCUCAACAUGAGGAUCACCCAUGUAACGGAACAAAGGAUAUGGUCCAACUACUAACCCAGAAGGUUGUGACAGAA | 49.1 | 40.6 |  |  | 
CUCUAAUAAUAUUUCAACAUGAGGAUCACCCAUGUAAUCAGCAAGGAUAUGGUCUUGAUAAGAACCCAGAAGGUGCAUAUAGAU | 22.7 | 14.9 |  |  | 
AGCACAAUAGGAUAUACAUGAGGAUCACCCAUGUAGAAAUUUGGUACCCGGGUGUCUUGUAGAAGGAUAGAAGA |  |  | 16.4 | 15.1 | 
ACGUUGCAGCAAGGAUAUUCGAGACUACUAGAAGAAGAAGGUGCCGUGCUCUUCACAUGAGGAUCACCCAUGUGGCGUUAAUUU |  |  | 9.11 | 8.35 | 
CCAUGCGUUGAGAAGGUGCUCGGGAAUCCACAUGAGGAUCACCCAUGUUGACUAGUAAGGCAUCGCAAGGAUAUCAGCUAUCUC |  |  | 28.8 | 25.3 | 
UACAUGAGGAUCACCCAUGUUAACGCUUAGAUGCAUCGACGUGAGGAUAUCGGGUUAAACCAGCACGAGAAGGCACAUCCAGAU | 34.5 | 20.2 |  |  | 
GGUGCACAUGAGGAUCACCCAUGUGAGGAUAUGUGAAACGAGCUGAAUGCCAACCAAAACAGAAGGCACAAUGG |  |  | 18.3 | 19 | 
CCUGGAUCAGAUCUUAAAGGCGGUUCUGAUACCAGUCUUUUCCGAGACCCUUGGCAGCAGAACACAUGAGGAUCACCCAUGUAAA |  |  |  |  | apparent Kd (designed as: OFF switch for theophylline, no ligand): 52.4 nM; apparent Kd (ligand present: theophylline, designed as: OFF switch for theophylline): 46.5 nM
ACACAAACAGAAGGAUAUUUCACCAACAAGUCGAAAGAAGGUCUAGUACAUGAGGAUCACCCAUGUCUCAGUACAUCGCCGGUU |  |  | 33.7 | 30.9 | 
GCGUGGUAAGGAUAUGUGUACGUCCGGUAGUAUAGCGUACAACAGAAGGUACAUGAGGAUCACCCAUGUGUCCG |  |  | 7.03 | 7.94 | 
CUAAAUUACGCGUAGGAUAUAUUAAAGACUACAUGAGGAUCACCCAUGUCACUUAAACCACGAGAAUAGAAGGACGUAGAAAGAGA | 8.77 | 9.06 |  |  | 
ACUCGUUAAGGAUAUACUCGGUUUACUUGCAUGUUCGGCGCACAUGAGGAUCACCCAUGUAGAAGGUAAUAUUC |  |  | 24.6 | 27.2 | 
CUAAGAGUUACGGCCGCCACUAGUUGGGAUCCGCCCGUAAAAUCACAUGAGGAUCACCCAUGUCCUAGGACCGGGUAAUCGCAUU |  |  |  |  | apparent Kd [5]: 265 nM; apparent Kd [6]: 142 nM
CGUCGAUAACCACAUGAGGAUCACCCAUGUAAUGUGGUGUGGAGAAGGUCGUGCUAGUUCUAUACGAAGGAUAUCCACGAAUCU |  |  | 124 | 98.3 | 
UUGUUCAGCCUAGGAUAUGGGCAAACAUGAGGAUCACCCAUGUUGAGGCUACCACAAAGCCUGCACCAGAAGGAGGCCUAUACG | 9.27 | 5.71 |  |  | 
UACGUAUUAGGAGGAUAUGGCCCUCAUCUUUGACAUGAGGAUCACCCAUGUGGACAUUACGCCACCCAGAAGGCCUUGCUCGGA |  |  | 468 | 344 | 
CAUUCCAAGGCGGAGGAUAUUCGGAUCGCCACAUGAGGAUCACCCAUGUACGAGUAGUCUGCAACGAAGAAGGCCGUACGUCACCA | 10.5 | 6.57 |  |  | 
GCGGGACUGUAGAAGGGUUAUCCUUAAGGUCUGAUCACAUGAGGAUCACCCAUGUAACGGGUGGAACAGGAUAUACCAGAUCGC |  |  | 42 | 48.4 | 
GGCGAGACCCAGAAGGUUCGUCCGGAUCCGCGAUAAUACAUGAGGAUCACCCAUGUAAGACCGGGAAAGGAUAUGGGAACAGCG | 6.54 | 6.02 |  |  | 
UUUAGUCAAUCGGCCGCCACUGACAUGAGGAUCACCCAUGUAGGUAAGGAUCAACCUCGAAAGUACAGGACCGGGAUUCGCCUCU |  |  |  |  | apparent Kd [7]: 53.3 nM; apparent Kd [8]: 84 nM

Sequence | apparent Kd [1] [nM] | apparent Kd [2] [nM] | apparent Kd [3] [nM] | apparent Kd [4] [nM] | further results
CUCUGCUACCGGACUGGUUGGACAUGAGGAUCACCCAUGUACGAGGAUAUACGAAGAAGAACCAGGUAGAAGGCGUUUGGGUAC |  |  | 14.4 | 28.1 | 
AUUGGAGACUGGUACAUGAGGAUCACCCAUGUUAAUAACAGUAGAAGGCCCGCGGUUAGAAGAUGGGAGGAUAUACACGUGGGU |  |  | 10.4 | 17.8 | 
CCCAACAUGAGGAUCACCCAUGUUCCGGGUCGAGGACCGGUACGGCCGCCACUCGGUAUGAUGGGUGUGCAGCGUAUCUGCACCA |  |  |  |  | apparent Kd [5]: 38.5 nM; apparent Kd [6]: 17.2 nM
AAUGGGCGAGUAGAGCAUAAUUUCCACUCCCGAGGACCGGUACGGCCGCCACUCGUUCGCUCACAUGAGGAUCACCCAUGUGGUC |  |  |  |  | apparent Kd [7]: 32.3 nM; apparent Kd [8]: 57.2 nM
UUUAUAAUCGUAAGGAUAUCCGCGUUAGUCCACCCGGAGAAGGUACAUGAGGAUCACCCAUGUGAACUAUGGGU |  |  | 24.4 | 28.5 | 
GCUACACAUGAGGAUCACCCAUGUAUGCAUAGACGAGGAUAUAGACCACCUCCCGGGAUACUAGAAGGCGUGAUAU | 19.3 | 10.3 |  |  | 
UUAUAUCUUUAGGAUAUGCUGUGUCGGCAACUAGCAGAAGGAAAGACAUGAGGAUCACCCAUGUUGGUGCGUUC |  |  | 58.8 | 249 | 
GCUUCACAUGAGGAUCACCCAUGUCCGGAUACCAGCUCUCCAGACAGCCCUUGGCAGCCGAGCGCCCGAUUAUAUACCCUAGGAG |  |  |  |  | apparent Kd [9]: 22 nM; apparent Kd [10]: 29.9 nM
UUGGUUGCAUAGAAGGUGAGAUAGGAUCUACAUGAGGAUCACCCAUGUGUUAUCCCAAUUAGAAUCAAGGAUAUAUUGGCUUAU | 19.1 | 15.7 |  |  | 
CGAGAAUAUACAGGAUAUGGCGGAACCCAUUACAUGAGGAUCACCCAUGUACCAUGGAAAAGAGUCCAGAAGGGUAGAAUCAAA | 8.1 | 6.19 |  |  | 
GUACCUCCCAAAGGAUAUGGACCGCAGACAUGAGGAUCACCCAUGUAGGACGCACUGUUUGCGCGCCAGAAGGUUGUUAAUCGC |  |  | 98.5 | 73.2 | 
ACGAGCACCUCAGGAUAUGGAAAGGACUCUUCAUUGGCUACUCGAACAUGAGGAUCACCCAUGUUCCAGAAGGGAGGAGAAGCC |  |  | 7.07 | 11.6 | 
GAAGCGUGAGCAGGAUAUUUAGACAUGAGGAUCACCCAUGUGUGCUAACUAGAAUGCAGGUUUUUAAAGAAGGGCUCCUAGAUU | 11.4 | 7.11 |  |  | 
UCCAUGUUAGGAUAUCGGCCACCUUCGACAAAAGUGUACUGCGAGAAGGAACAUGAGGAUCACCCAUGUCUGGG |  |  | 416 | 104 | 
AAUUAUACAUGAGGAUCACCCAUGUCAAAUAUUGAUAGCUGGCAGGAUAUGAUAGAGACGGAAACUCAGAAGGGCCCGAUGAAC | 15 | 12.6 |  |  | 
ACCUCGUAAGGAUAUAGAUGCCCGUACACAACAACAGAACUCUAGAAGGUACAUGAGGAUCACCCAUGUUGAUG |  |  | 21.5 | 20.9 | 
CCUCCUUGUACGGCCGCCACUGCAUCUCUGGAUACUCCGAUAAUACAUGAGGAUCACCCAUGUUACAGGACCGGGUAUAUAUUAC |  |  |  |  | apparent Kd [5]: 15 nM; apparent Kd [6]: 16 nM
GUGGGCCGGGUAGGAUAUCGACAUGAGGAUCACCCAUGUGUGAGUUGAUGAACUCACGGAUAGCCCGAGAAGGACCUCAGGGCU | 17.9 | 16.2 |  |  | 
CAGUCUCUAGCGGCCGCCACUGUUCUGCUGGUGCUGCUGAACGAACAUGAGGAUCACCCAUGUCUCAGGACCGGGCUUCAGACUC |  |  |  |  | apparent Kd [5]: 26.1 nM; apparent Kd [6]: 26.9 nM
AAAUGUACGAAGAAGGCUCUGCCACUGGCCGAGAGAGGAUAUUCACACAUGAGGAUCACCCAUGUCGAACAAAGUACACAGAGC | 8.43 | 7.06 |  |  | 
CGUAACCAAGGAUAUACAUGAGGAUCACCCAUGUAUCGGGUCGGUCUGGGUCCAAUAAGUAGAAGGUGGCUGAU |  |  | 29.3 | 39.7 | 
UAGAGGACGGGAGGAUAUUCAGGUACAUCAGCCGAAGGCACACAUGAGGAUCACCCAUGUGGGUCGAAGAAGGCCCAGUUGACG | 5.37 | 4.67 |  |  | 
CAGCCACAUGAGGAUCACCCAUGUGAUGAUACCAGCUUCGUCUUAAGCCCUUGGCAGCAUAUCUCUUUGUUCUCAUACAUAGCAU |  |  |  |  | apparent Kd [9]: 11.1 nM; apparent Kd [10]: 12.3 nM
